Experimental findings from ChEMBL document CHEMBL3351281, “1,3,4-Oxadiazole-containing histone deacetylase inhibitors: anticancer activities in cancer cells” (J Med Chem, 2014) are described below.

Assay [1] deals with MOLM-13. The experiment in a line: Antiproliferative activity against human MOLM13 cells after 48 hrs by Cell Titer GLo Assay. In kind it is functional, cell-based. The note with it: MOLM-13, 48 h. The gist of the method:
(§1)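 AML cells grown in RPMI with 10% fetal calf serum, antibiotics, amphotericin-B, 10 mM HEPES and 2 mM glutamine, kept at 200 000 cells/mL. Exponentially growing cells seeded in duplicate in 6-well plates (2 × 10⁵ cells/well), treated 24 h later at 1 to 50 μM for 48 h. Viability by Cell Titer GLo.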
On the technique in general: In ATP-based viability assays light output follows the ATP content of the culture.

In assay [2] the test system is U-937. In words: Induction of apoptosis in human U937 cells assessed as accumulation at pre-G1 phase at 25 uM after 48 hrs by propidium iodide staining based FACS method. In kind it is functional. The gist of the method:
(§2)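 U937 cells exposed to 0.1, 1, 5, 10 and 25 μM for 24 and 48 h. Reference drugs at 5 μM served as positive controls. Apoptosis taken as the percentage of cells in the pre-G1 peak.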
On the technique in general: Flow cytometry measures light scatter and fluorescence of single cells or particles in a stream.

The subject of assay [3] is U-937. In words: Induction of apoptosis in human U937 cells assessed as accumulation at pre-G1 phase after 48 hrs by propidium iodide staining based FACS method. The format is functional, cell-based. The gist of the method:
as §2

The subject of assay [4] is SW-620. In words: Antiproliferative activity against human SW620 cells after 48 hrs by MTT assay. The format is functional, cell-based. The note with it: SW-620, 48 h. The procedure, abridged:
(§3)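 Solid tumour cells grown in RPMI with 10% fetal calf serum and penicillin. Exponentially growing cells seeded in sextuplicate in 96-well plates (3 × 10³ cells/well), treated 24 h later at 1 to 50 μM for 48 h. Viability read by MTT.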

For assay [5], the target named is Histone deacetylase 4 (Homo sapiens, UniProt P56524). The experiment in a line: Inhibition of human recombinant HDAC4 using non-histone trifluoroacetyl lysine substrate pre-incubated at room temperature for 15 mins before substrate addition by fluorimetric assay.
Histone deacetylase 4, sequence (P56524 whole entry): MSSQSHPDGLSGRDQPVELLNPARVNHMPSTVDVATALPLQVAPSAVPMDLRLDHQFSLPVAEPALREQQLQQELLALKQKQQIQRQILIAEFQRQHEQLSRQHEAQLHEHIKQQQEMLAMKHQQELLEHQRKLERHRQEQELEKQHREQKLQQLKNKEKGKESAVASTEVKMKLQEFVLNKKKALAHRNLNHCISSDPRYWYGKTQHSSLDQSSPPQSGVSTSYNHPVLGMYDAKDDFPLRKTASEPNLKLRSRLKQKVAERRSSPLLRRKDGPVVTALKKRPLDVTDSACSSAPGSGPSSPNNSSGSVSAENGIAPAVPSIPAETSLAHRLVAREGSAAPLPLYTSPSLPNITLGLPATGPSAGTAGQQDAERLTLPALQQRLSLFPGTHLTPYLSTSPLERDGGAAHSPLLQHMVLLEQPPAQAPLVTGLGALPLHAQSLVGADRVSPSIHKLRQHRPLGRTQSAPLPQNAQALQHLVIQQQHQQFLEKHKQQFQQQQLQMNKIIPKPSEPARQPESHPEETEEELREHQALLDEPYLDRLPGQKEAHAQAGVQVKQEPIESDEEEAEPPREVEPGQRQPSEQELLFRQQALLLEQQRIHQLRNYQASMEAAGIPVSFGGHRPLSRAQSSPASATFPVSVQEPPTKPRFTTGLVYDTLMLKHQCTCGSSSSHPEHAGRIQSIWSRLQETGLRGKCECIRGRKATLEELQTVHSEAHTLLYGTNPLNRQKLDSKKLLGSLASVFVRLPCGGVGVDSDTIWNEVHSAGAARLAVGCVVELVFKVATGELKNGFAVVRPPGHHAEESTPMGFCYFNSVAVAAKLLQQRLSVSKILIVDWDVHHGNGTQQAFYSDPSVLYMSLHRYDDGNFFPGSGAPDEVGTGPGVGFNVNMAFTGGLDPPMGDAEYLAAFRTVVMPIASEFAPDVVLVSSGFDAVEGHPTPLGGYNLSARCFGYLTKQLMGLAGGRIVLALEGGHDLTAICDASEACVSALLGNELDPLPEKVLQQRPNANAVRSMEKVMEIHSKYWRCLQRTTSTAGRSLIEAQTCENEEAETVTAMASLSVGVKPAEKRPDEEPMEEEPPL
Assay [6] concerns A549. In words: Antiproliferative activity against human A549 cells after 48 hrs by MTT assay. In kind it is functional, cell-based. The note with it: A549, 48 h. The gist of the method: as §3
(Tetrazolium assays rely on reduction of a dye to a coloured formazan, in cell work by metabolically active cells.)

For assay [7], the system named is U-937. As to conditions: Homo sapiens, at 2.5 µM.
The test system of assay [8] is U2OS. The experiment in a line: Antiproliferative activity against human U2OS cells after 48 hrs by MTT assay. The format is functional, cell-based. The gist of the method:
as §3

Assay [9] in a line: Antiproliferative activity against human U937 cells after 48 hrs by Cell Titer GLo Assay. In kind it is functional, cell-based. The note with it: U-937, 48 h. The gist of the method: as §1
Assay [10] addresses T1, Protein deacetylase HDAC6 (Homo sapiens, UniProt Q9UBN7).
T1 sequence (Q9UBN7 whole entry): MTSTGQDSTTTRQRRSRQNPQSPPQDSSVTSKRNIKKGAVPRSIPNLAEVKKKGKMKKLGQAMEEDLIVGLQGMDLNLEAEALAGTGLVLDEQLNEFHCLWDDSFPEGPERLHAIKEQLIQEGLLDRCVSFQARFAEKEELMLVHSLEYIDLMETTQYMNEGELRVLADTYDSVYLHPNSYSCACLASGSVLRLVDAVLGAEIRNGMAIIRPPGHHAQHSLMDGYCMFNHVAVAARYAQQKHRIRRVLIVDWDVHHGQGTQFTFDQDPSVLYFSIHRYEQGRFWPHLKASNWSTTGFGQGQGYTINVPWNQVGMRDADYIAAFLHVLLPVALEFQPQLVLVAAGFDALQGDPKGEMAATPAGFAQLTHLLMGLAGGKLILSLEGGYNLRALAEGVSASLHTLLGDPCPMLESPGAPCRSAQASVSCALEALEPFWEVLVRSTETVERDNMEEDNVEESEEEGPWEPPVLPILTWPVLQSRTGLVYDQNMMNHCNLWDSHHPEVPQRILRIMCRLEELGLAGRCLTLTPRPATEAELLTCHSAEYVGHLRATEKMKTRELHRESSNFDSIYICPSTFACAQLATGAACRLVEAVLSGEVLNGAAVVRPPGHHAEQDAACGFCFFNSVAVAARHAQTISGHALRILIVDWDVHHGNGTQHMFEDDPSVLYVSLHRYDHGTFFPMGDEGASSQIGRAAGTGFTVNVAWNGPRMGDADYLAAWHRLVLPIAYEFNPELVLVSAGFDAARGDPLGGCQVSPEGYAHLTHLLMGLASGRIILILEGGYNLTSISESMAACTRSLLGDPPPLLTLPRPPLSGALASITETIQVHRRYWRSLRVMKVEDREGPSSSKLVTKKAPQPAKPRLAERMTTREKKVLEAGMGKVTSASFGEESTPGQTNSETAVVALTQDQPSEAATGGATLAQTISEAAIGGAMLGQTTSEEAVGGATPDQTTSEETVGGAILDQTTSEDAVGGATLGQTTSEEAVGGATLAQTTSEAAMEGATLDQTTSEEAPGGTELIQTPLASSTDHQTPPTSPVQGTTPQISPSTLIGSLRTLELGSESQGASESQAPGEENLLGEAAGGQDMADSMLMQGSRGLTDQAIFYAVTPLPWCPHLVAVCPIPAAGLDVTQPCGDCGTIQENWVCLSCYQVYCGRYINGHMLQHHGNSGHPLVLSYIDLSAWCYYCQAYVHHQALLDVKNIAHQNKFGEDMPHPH
In words: Inhibition of human recombinant HDAC6 pre-incubated at room temperature for 15 min before substrate addition by fluorimetric assay.

Assay [11] deals with Histone deacetylase 1 (Homo sapiens, UniProt Q13547). The experiment in a line: Inhibition of human recombinant HDAC1 using histone H3 substrate pre-incubated at room temperature for 15 mins before substrate addition by fluorimetric assay.
Histone deacetylase 1, sequence (Q13547 whole entry): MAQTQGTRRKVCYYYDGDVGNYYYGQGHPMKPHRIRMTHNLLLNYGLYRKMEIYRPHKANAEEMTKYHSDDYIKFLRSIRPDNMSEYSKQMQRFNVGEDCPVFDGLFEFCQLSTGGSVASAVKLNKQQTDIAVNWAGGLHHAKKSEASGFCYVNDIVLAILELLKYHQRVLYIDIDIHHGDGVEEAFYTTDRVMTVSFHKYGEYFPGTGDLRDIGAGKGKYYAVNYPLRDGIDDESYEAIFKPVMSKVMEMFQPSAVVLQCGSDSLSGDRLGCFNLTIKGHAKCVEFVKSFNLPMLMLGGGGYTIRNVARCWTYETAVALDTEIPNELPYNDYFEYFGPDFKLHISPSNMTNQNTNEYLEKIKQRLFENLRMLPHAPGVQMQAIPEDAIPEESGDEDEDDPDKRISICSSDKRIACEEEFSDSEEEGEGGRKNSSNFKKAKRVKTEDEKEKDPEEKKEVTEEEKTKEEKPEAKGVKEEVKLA
Assay [12] deals with HEL. In words: Antiproliferative activity against human HEL cells after 48 hrs by Cell Titer GLo Assay. The format is functional, cell-based. The procedure, abridged:
as §1

A short description of assay [13]: Antiproliferative activity against human HCT116 cells after 48 hrs by MTT assay. The note with it: HCT-116, 48 h. In kind it is functional, cell-based. The gist of the method:
as §3

Assay [14] concerns MDA-MB-468. The experiment in a line: Antiproliferative activity against human MDA-MB-468 cells after 48 hrs by MTT assay. As to conditions: MDA-MB-468, 48 h. The format is functional, cell-based. The procedure, abridged: as §3
Assay [15] has as its system HCC1937. The experiment in a line: Antiproliferative activity against human HCC1937 cells after 48 hrs by MTT assay. The format is functional, cell-based. As to conditions: HCC1937, 48 h. The procedure, abridged: as §3
A short description of assay [16]: Antiproliferative activity against human KG1 cells after 48 hrs by Cell Titer GLo Assay. As to conditions: KG-1, 48 h. In kind it is functional, cell-based. The procedure, abridged:
as §1

The subject of assay [17] is U-937. The experiment in a line: Induction of apoptosis in human U937 cells assessed as accumulation at pre-G1 phase at 5 uM after 48 hrs by propidium iodide staining based FACS method. In kind it is functional. The procedure, abridged:
as §2

The test system of assay [18] is M14. In words: Antiproliferative activity against human M14 cells after 48 hrs by MTT assay. In kind it is functional, cell-based. As to conditions: M14, 48 h. The gist of the method: as §3
A short description of assay [19]: Antiproliferative activity against human SANTO cells after 48 hrs by MTT assay. In kind it is functional, cell-based. The procedure, abridged: as §3
In assay [20] the test system is U-937. The experiment in a line: Induction of granulocytic differentiation in human U937 cells assessed as increase in CD11c expression after 48 hrs by FACS method. The format is functional, cell-based. The gist of the method:
(§4)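 Granulocytic differentiation in U937 cells at 0.1, 1, 5, 10 and 25 μM for 24 and 48 h, with reference drugs at 5 μM as positive controls. Read-out was the percentage of CD11c-positive, propidium iodide-negative cells.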

The nature of assay [21]: Antiproliferative activity against human HL60 cells after 48 hrs by Cell Titer GLo Assay. In kind it is functional, cell-based. As to conditions: HL-60, 48 h. The procedure, abridged:
as §1

Assay [22] relates to U-937. The experiment in a line: Induction of cell cycle arrest in human U937 cells assessed as accumulation at S phase at 0.1 to 25 uM after 48 hrs by propidium iodide staining based FACS method. In kind it is functional. The gist of the method:
(§5)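 U937 cells treated at 0.1, 1, 5, 10 and 25 μM for 24 and 48 h, with reference drugs at 5 μM as positive controls. Cell-cycle distribution measured, with accumulation in S phase scored.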

The subject of assay [23] is U-937. The experiment in a line: Induction of granulocytic differentiation in human U937 cells assessed as increase in CD11c expression at 5 uM after 48 hrs by FACS method. In kind it is functional. The procedure, abridged:
as §4

A short description of assay [24]: cells. The note with it: Homo sapiens, U-937, 24 h. In kind it is functional.
Assay [25] concerns U-937. The experiment in a line: Induction of cell cycle arrest in human U937 cells assessed as accumulation at S phase at 1 uM after 48 hrs by propidium iodide staining based FACS method. In kind it is functional. The procedure, abridged:
as §5

In assay [26] the test system is U-937. The experiment in a line: Induction of cell cycle arrest in human U937 cells assessed as accumulation at S phase at 5 uM after 48 hrs by propidium iodide staining based FACS method. The format is functional. The procedure, abridged:
as §5

The source made the active and inactive calls. The rule behind the calls is not given here.

As for `O=C(/C=C/c1ccc(Cc2nnc(Cc3cccc4ccccc34)o2)cc1)NO`, the IC50 (in general, the concentration needed to halve the response being measured) in [1] was 2.2 µM; in assay [4], 5.1 µM; in assay [5] it was over 20 µM; in assay [6] it was 29.5 µM; in assay [8], 50 µM; in assay [9], 7.8 µM. Moreover, the IC50 was determined as 0.03 µM in [10]; 0.2 µM in assay [11]; 4.1 µM in assay [12]; 21.3 µM in [13]; 18.4 µM in assay [14]; 33.6 µM in assay [15]. Further, the IC50 worked out at 2.6 µM in assay [16], 45 µM in assay [18], 24 µM in assay [19] and 6 µM in assay [21]. Further, the Activity in [2] was 74%; in [3], “Dose-dependent effect”; in [17], 58%; in assay [20] it was “Dose-dependent effect”. In addition, the inhibition – broadly, the percentage by which the read-out fell short of the control – in assay [7] was “Active”.

For `Nc1ccccc1NC(=O)/C=C/c1ccc(-c2nnc(Cc3c[nH]c4ccccc34)o2)cc1`, the IC50 was over 20 µM in [5], over 20 µM in [10] and 1.5 µM in [11].

For the compound `Nc1ccccc1NC(=O)c1ccc(Cc2nnc(Cc3cccc4ccccc34)o2)cc1`, the outcome in [22] and in [25] was Active. For the same compound, the Activity in assay [23] was 45%; in assay [3], “Dose-dependent effect”; in assay [20], “Dose-dependent effect”. The compound further displayed an inhibition at 2.5 µM in assay [24] of 75%. Moreover, the IC50 in [1] is 1.6 µM; in assay [4] it was 6.7 µM; in [5] it was over 20 µM; in assay [6] it was 23.6 µM; in assay [8], 20.4 µM; in assay [9], 1.8 µM. Besides, the IC50 worked out at 8.9 µM in [10]; 0.2 µM in assay [11]; 2 µM in [12]; 24.7 µM in [13]; 19.6 µM in assay [14]; 29.8 µM in [15]. Moreover, the IC50 amounted to 1.8 µM in [16], 43.3 µM in assay [18], 17.4 µM in [19] and 2.8 µM in assay [21].

`O=C(NO)c1ccc(-c2nnc(Cc3cccc4ccccc34)o2)cc1`: the IC50 was over 20 µM in assay [5], 4.1 µM in assay [10] and 9.9 µM in assay [11].

Turning to `O=C(NO)c1ccc(Cc2nnc(Cc3cccc4ccccc34)o2)cc1`, the result in assay [22] was Active. In addition, in assay [3], the Activity entry was “Dose-dependent effect”. Further, the IC50 in assay [5] is 7.8 µM; in [10], 1.2 µM; in [11], 0.2 µM.

With `Nc1ccccc1NC(=O)/C=C/c1ccc(-c2nnc(Cc3ccc4ccccc4c3)o2)cc1`, the IC50 in assay [5] was over 20 µM; in [10], over 20 µM; in assay [11], 2.4 µM.

For `Nc1ccccc1NC(=O)/C=C/c1ccc(Cc2nnc(Cc3cccc4ccccc34)o2)cc1`, the IC50 was over 20 µM in assay [5], over 20 µM in assay [10] and 4.1 µM in assay [11].

Regarding `O=C(/C=C/c1ccc(-c2nnc(Cc3cccc4ccccc34)o2)cc1)NO`, the IC50 is over 20 µM in assay [5], 0.06 µM in assay [10] and 0.8 µM in assay [11].

For the compound `Nc1ccccc1NC(=O)/C=C/c1ccc(-c2nnc(Cc3cccc4ccccc34)o2)cc1`, the IC50 in [5] is over 20 µM; in assay [10], over 20 µM; in assay [11] it was 1 µM. Moreover, the Activity result in assay [20] is “Dose-dependent effect”.

With `Nc1ccccc1NC(=O)c1ccc(CNC(=O)OCc2cccnc2)cc1` [ENTINOSTAT], the Activity in assay [23] was found to be 47%.

As for `O=C(CCCCCCC(=O)Nc1ccccc1)NO` [VORINOSTAT], in assay [26], the result was Active. In addition, the Activity in assay [17] is 48%.

Regarding `Nc1ccccc1NC(=O)c1ccc(-c2nnc(Cc3cccc4ccccc34)o2)cc1`, the IC50 was over 20 µM in assay [5], 16.1 µM in assay [10] and 0.3 µM in [11]. For the same compound, in [20], the Activity entry is “Dose-dependent effect”.

In the case of `O=C(/C=C/c1ccc(-c2nnc(Cc3c[nH]c4ccccc34)o2)cc1)NO`, the IC50 came out at 15.2 µM in assay [5], 0.03 µM in [10] and 0.6 µM in assay [11].
